From PubChem BioAssay
Values joined by “and” are separate entries in the source; they are usually repeats but may differ in a detail not shown here. Equal entries are not always repeated. Active and inactive are the calls of the source.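 Rule for the calls, unless noted: active = viability at or under a set limit in both replicates, limit being median viability minus 3 SD (cut at about 48% in these data, passing the limit was not always enough); inconclusive = at or under the limit in just one replicate; inactive = at or above the limit in both replicates.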

Columns and labels:
[1] = Her2 expression decrease, cell viability multiplex – SKBR3 breast tumor cells, AlphaScreen, ATP viability, primary screen (AID 461;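 active = Her2 level under about 52% in both replicate screens, with viability over 70% of control, limit read from the data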;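 for Her2 level: lower value means less Her2 protein in the cells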;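 for viability: percent of carrier control wells set as 100% viability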); details: SKBR3 Her2 protein level, 18-24 h, measured here: SKBR3 viability, ATP luminescence, at 10 µM
[2] = target: Receptor tyrosine-protein kinase erbB-2 (Homo sapiens) (UniProt P04626); experiment: as above; details: 18-24 h, at 10 µM, stronger effect = lower value
Sequence of Receptor tyrosine-protein kinase erbB-2 (Homo sapiens) (P04626 whole entry, looked up): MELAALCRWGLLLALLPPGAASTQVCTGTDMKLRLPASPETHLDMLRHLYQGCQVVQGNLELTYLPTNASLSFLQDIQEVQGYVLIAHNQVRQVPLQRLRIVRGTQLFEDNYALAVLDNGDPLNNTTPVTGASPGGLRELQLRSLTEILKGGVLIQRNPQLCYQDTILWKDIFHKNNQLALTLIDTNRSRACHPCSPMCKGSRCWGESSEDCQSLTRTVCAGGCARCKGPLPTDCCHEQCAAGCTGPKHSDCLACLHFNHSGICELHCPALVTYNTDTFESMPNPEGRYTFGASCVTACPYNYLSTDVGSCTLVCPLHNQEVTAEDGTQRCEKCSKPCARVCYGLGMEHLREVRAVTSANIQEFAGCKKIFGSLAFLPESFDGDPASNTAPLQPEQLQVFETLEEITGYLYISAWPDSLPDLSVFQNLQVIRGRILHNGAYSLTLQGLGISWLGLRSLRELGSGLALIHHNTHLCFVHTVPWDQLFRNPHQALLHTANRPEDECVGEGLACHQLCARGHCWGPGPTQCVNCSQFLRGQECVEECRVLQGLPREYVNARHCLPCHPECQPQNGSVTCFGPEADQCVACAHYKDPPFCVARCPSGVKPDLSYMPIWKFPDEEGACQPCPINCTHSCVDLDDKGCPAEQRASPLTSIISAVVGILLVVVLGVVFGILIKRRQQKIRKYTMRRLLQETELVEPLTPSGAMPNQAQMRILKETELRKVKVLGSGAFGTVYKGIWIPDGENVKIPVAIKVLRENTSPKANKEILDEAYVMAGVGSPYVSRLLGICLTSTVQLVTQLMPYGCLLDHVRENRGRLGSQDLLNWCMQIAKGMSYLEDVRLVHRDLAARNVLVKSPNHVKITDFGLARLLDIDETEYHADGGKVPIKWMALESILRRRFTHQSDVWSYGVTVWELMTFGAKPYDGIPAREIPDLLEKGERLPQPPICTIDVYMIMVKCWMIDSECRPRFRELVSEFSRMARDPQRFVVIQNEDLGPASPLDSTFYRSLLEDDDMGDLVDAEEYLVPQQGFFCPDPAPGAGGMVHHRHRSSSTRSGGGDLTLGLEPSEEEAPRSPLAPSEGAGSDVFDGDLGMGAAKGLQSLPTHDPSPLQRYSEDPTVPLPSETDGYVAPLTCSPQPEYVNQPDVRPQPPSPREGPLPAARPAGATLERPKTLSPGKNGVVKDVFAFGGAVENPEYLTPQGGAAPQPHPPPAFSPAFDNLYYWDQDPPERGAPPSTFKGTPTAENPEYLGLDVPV

[3] = reduced viability of SK-BR-3 breast cancer cells – cell-based, 24 h, human, pilot screen (AID 572;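 active = viability at or below 10% of carrier control in both of two separate runs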;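 note: compound exposure lasted between 18 and 24 h rather than exactly 24 h; 100% = carrier-treated control wells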); details: SK-BR-3 viability, CellTiter-Glo luminescence, at 10 µM, stronger effect = lower value
[4] = HUVEC growth inhibition – cell-based, human, primary screen (AID 575;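 active = viability at or below 30% in both replicate assays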;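 note: 100% = median of untreated cell wells with 0.1% DMSO on each plate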); details: HUVEC proliferation, CellTiter-Glo luminescence, 72 h; at 10 µM; stronger effect = lower value
How it was run: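 material = primary HUVEC, no more than 12 passages | input = 1250 cells per well | controls = vehicle and MePR control wells | measured by = CTG luminescence | times = 72 h compound incubation | format = collagen-coated 384-well format | read-out = % viability vs DMSO wells | doses = single 10 µM dose, 0.1% DMSO, from 5x medium stock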

[5] = H69AR cell proliferation blockers – human, duplicate replicates, primary screen (AID 580); details: H69AR lung tumor cells viability, ATP luminescence, 72 h; at 10 µM; stronger effect = lower value;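 note: 100% = mean luminescence of untreated wells and 0% = no signal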
[6] = MRP1 drug-resistance reversers in H69AR cells – cell-based, doxorubicin co-treatment, pilot screen (AID 601;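 active = viability loss from added drug above about 55%, and viability with drug at most 40%, in both replicates, limit read from the data, passing the limit was not always enough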); details: CellTiter-Glo, 72 h, at 10 µM; for differential viability (reversal): stronger effect = higher value
[7] = yeast transport mutant growth inhibition pilot in 384-well plates, post-Golgi transport modulator project (AID 636; in the data active = inhibition above about 31%); details: absorbance 615 nm, about 18 h, stronger effect = higher value
[8] = growth suppression of yeast trafficking mutant, preliminary HTS, modulators of trafficking downstream of Golgi apparatus project, 1536-format plate, OD 615 nm (AID 637; in the data active = inhibition above about 30%); details: yeast transport mutant growth, absorbance 615 nm, 18 h; stronger effect = higher value
[9] = H69AR cells + 2 uM doxorubicin, measured here: viability with 2 uM doxorubicin, stronger effect = lower value
[10] = H69AR cells, compound alone cytotoxicity

Row | SMILES | viability [1] | Her2 level [2] | viability [3] | viability [4] | viability [5] | differential viability (reversal) ([6]; H69AR cells + 2 uM doxorubicin) | viability [6, 9] | viability [6, 10] | inhibition [7] | inhibition [8]
1 | CCNC(=O)C1CC(=O)N(Cc2ccc3c(c2)OCO3)C(=Nc2ccc(F)cc2)S1 (stereo not given) | 124% | 112% (inactive) | 124% (inactive) | 85.6% (inactive) | 82.6% (inactive) | -5.16% (inactive) | 87.8% | 82.6% | -6.58% (inactive) | -6.98% (inactive)
2 | O=S(=O)(NC1CCCC1)c1ccccc1Cl | 94.5% | 97% (inactive) | 94.5% (inactive) | 87.1% (inactive) | 101% (inactive) | 2.58% (inactive) | 98.4% | 101% | 2.73% (inactive) | 6.39% (inactive)
3 | CC1=C(C(=O)Nc2ccccc2)C(c2ccco2)C(C#N)=C(SCC(=O)Nc2cccc(C)c2C)N1 (stereo not given) | 104% | 85.5% (inactive) | 104% (inactive) | 77.1% (inactive) | 47.5% (active) | -10.1% (inactive) | 57.6% | 47.5% | -4.93% (inactive) | -3.97% (inactive)
4 | CN(C)S(=O)(=O)NC(c1ccccc1)c1ccccc1 | 93% | 97% (inactive) | 93% (inactive) | 105% (inactive) | 105% (inactive) | 15.6% (inactive) | 88.9% | 105% | -8% (inactive) | -2.38% (inactive)
5 | Cc1nnc2n(-c3ccccc3)c(=O)c3c4c(sc3n12)CCCC4 | 79.5% | 115% (inactive) | 79.5% (inactive) | 96.2% (inactive) | 85.6% (inactive) | 33.2% (inactive) | 52.4% | 85.6% | -7.47% (inactive) | 0.33% (inactive)
6 | Cc1cc(Cl)c(S(=O)(=O)N2CCN(c3ccc(F)cc3)CC2)cc1OCC(N)=O | 82.5% | 100% (inactive) | 82.5% (inactive) | 97.1% (inactive) | 80.5% (inactive) | 1.14% (inactive) | 79.3% | 80.5% | -5.66% (inactive) | 8.85% (inactive)
7 | CC(C)(C)C(=O)Cn1c(=N)n(Cc2ccccc2)c2ccccc21 | 84.5% | 81.5% (inactive) | 84.5% (inactive) | 53.3% (inactive) | 76.2% (inactive) | -0.985% (inactive) | 77.1% | 76.2% | -3.2% (inactive) | -2.3% (inactive)
8 | C=CCn1c(SCC(=O)Nc2ccccc2OC)nnc1-c1ccco1 | 95% | 89.5% (inactive) | 95% (inactive) | 95.2% (inactive) | 67.7% (inactive) | -16.8% (inactive) | 84.5% | 67.7% | -4.67% (inactive) | 2.9% (inactive)
9 | C[C@]12CCC(=O)C=C1CC[C@@H]1[C@@H]2[C@@H](O)C[C@@]2(C)[C@H]1CC[C@]2(O)C(=O)COC(=O)CCC(=O)O | 95% | 120% (inactive) | 95% (inactive) and 100% (inactive) | 81.3% (inactive) and 75% (inactive) | 111% (inactive) and 103% (inactive) | 9.53% (inactive) and -0.58% (inactive) | 101% and 103% | 111% and 103% | -3.38% (inactive) | 6.33% (inactive)
10 | O=C(NCc1ccco1)C1CCN(S(=O)(=O)N2CCC3(CC2)OCCO3)CC1 | 99.5% | 92% (inactive) | 99.5% (inactive) | 118% (inactive) | 100% (inactive) | 14.2% (inactive) | 85.8% | 100% | -6.89% (inactive) | -7.17% (inactive)
11 | Cc1cc(C(=O)CSc2nnc(-c3ccco3)o2)c(C)n1CC1COc2ccccc2O1 (stereo not given) | 91.5% | 94% (inactive) | 91.5% (inactive) | 74.3% (inactive) | 89% (inactive) | -9.8% (inactive) | 98.8% | 89% | -2.67% (inactive) | -9.52% (inactive)
12 | CCC(Sc1nc(-c2ccccc2)c(C#N)c(=O)[nH]1)C(=O)Nc1cc(C)on1 (stereo not given) | 90.5% | 111% (inactive) | 90.5% (inactive) | 83% (inactive) | 101% (inactive) | 0.62% (inactive) | 101% | 101% | -1.54% (inactive) | -8.67% (inactive)
13 | CCOC(=O)CSc1nnc(Cn2nnc(-c3ccccc3)n2)n1CC | 95.5% | 84% (inactive) | 95.5% (inactive) | 107% (inactive) | 90.7% (inactive) | -2.04% (inactive) | 92.7% | 90.7% | -7.2% (inactive) | -3.17% (inactive)
14 | O=C1CCC(=O)N1OCCCOc1ccc(Br)cc1Cl | 106% | 98.5% (inactive) | 106% (inactive) | 90% (inactive) | 93.5% (inactive) | -2.35% (inactive) | 95.9% | 93.5% | 0.13% (inactive) | 2.22% (inactive)
15 | COc1cccc(NS(=O)(=O)c2cc(C)sc2C)c1 | 93.5% | 94% (inactive) | 93.5% (inactive) | 97.5% (inactive) | 94.3% (inactive) | 2.18% (inactive) | 92.1% | 94.3% | -2.89% (inactive) | -6.67% (inactive)
16 | CCOC(=O)c1ccc(N2C(=O)CC(N3CCN(C/C=C/c4ccccc4)CC3)C2=O)cc1 (stereo not given) | 84% | 91.5% (inactive) | 84% (inactive) | 91.4% (inactive) | 84.3% (inactive) | -1.62% (inactive) | 85.9% | 84.3% | -0.64% (inactive) | -2.5% (inactive)
17 | COc1cccc(Cn2c(OCC3CCCO3)nc3c2c(=O)n(C)c(=O)n3C)c1 (stereo not given) | 86.5% | 86% (inactive) | 86.5% (inactive) | 104% (inactive) | 101% (inactive) | -0.075% (inactive) | 101% | 101% | -2.11% (inactive) | 3.77% (inactive)
18 | CC(C)(C)OC(=O)N1CCC(C(=O)N2CCCCCC2)CC1 | 94% | 87.5% (inactive) | 94% (inactive) | 102% (inactive) | 107% (inactive) | 21.3% (inactive) | 86.2% | 107% | -1.71% (inactive) | -6.36% (inactive)
19 | CCOc1ccccc1C1CC(=O)NC(SCC)=C1C#N (stereo not given) | 85.5% | 89% (inactive) | 85.5% (inactive) | 109% (inactive) | 97% (inactive) | 7.42% (inactive) | 89.6% | 97% | -6.08% (inactive) | -2.17% (inactive)
20 | CC(=O)Nc1ccc(Oc2ccc3nc(C)[nH]c3c2)cc1 | 97.5% | 93.5% (inactive) | 97.5% (inactive) | 113% (inactive) | 95.4% (inactive) | -9.67% (inactive) | 105% | 95.4% | -6.58% (inactive) | -10.3% (inactive)
21 | CCOC(=O)c1c(C)oc2ccc(OCC(N)=O)cc12 | 120% | 95% (inactive) | 120% (inactive) | 72.3% (inactive) | 97.1% (inactive) | 1.68% (inactive) | 95.4% | 97.1% | -0.79% (inactive) | -5.4% (inactive)
22 | COc1ccccc1CNS(=O)(=O)c1ccc(NC(C)=O)cc1 | 94.5% | 84% (inactive) | 94.5% (inactive) | 106% (inactive) | 92.9% (inactive) | -7.69% (inactive) | 101% | 92.9% | -5.73% (inactive) | 2.22% (inactive)
23 | C=CCn1c(C)cc(C(=O)CSc2nc3ccccc3c(=O)[nH]2)c1C | 90.5% | 92.5% (inactive) | 90.5% (inactive) | 61.5% (inactive) | 77.8% (inactive) | -4.06% (inactive) | 81.8% | 77.8% | 54.1% (active) | 37.6% (active)
24 | O=C(CCNC(=O)Cn1ccc2ccccc2c1=O)NCCN1CCc2ccccc2C1 | 118% | 98% (inactive) | 118% (inactive) | 87.3% (inactive) | 91.8% (inactive) | 0.755% (inactive) | 91% | 91.8% | -7.63% (inactive) | -8.18% (inactive)
25 | Cc1cc(C(F)F)n2ncc(C(=O)NC3CCCCCC3)c2n1 | 89.5% | 86% (inactive) | 89.5% (inactive) | 78.1% (inactive) | 89.9% (inactive) | -0.225% (inactive) | 90.2% | 89.9% | -4.74% (inactive) | 8.69% (inactive)
26 | CCOC(=O)c1[nH]c2ccccc2c1NC(=O)CCN1CCN(C(=O)OCC)CC1 | 110% | 89.5% (inactive) | 110% (inactive) | 81.4% (inactive) | 96.8% (inactive) | 19.1% (inactive) | 77.7% | 96.8% | 1.84% (inactive) | -1.94% (inactive)
27 | Cc1cc(C)n(S(=O)(=O)Cc2ccccc2)n1 | 102% | 135% (inactive) | 102% (inactive) | 97.4% (inactive) | 92.2% (inactive) | -0.205% (inactive) | 92.4% | 92.2% | -6.32% (inactive) | 4.59% (inactive)
28 | COCCCNC(=O)c1ccccc1NS(=O)(=O)c1ccc(C)cc1 | 91% | 98% (inactive) | 91% (inactive) | 92.1% (inactive) | 101% (inactive) | 9.35% (inactive) | 91.2% | 101% | -4.27% (inactive) | -5.24% (inactive)
29 | O=C(c1ccc2c(c1)OCO2)N1CCCN(C(=O)c2ccc3c(c2)OCO3)CC1 | 89.5% | 91% (inactive) | 89.5% (inactive) | 110% (inactive) | 97.9% (inactive) | 10.7% (inactive) | 87.2% | 97.9% | -1.95% (inactive) | -1.97% (inactive)
